The record followed here is ChEMBL document CHEMBL4406863, “Effective Virtual Screening Strategy toward heme-containing proteins: Identification of novel IDO1 inhibitors” (Eur J Med Chem, 2019).

Activity calls are given as the source filed them. No cut-off for these calls is given here. A value given as a limit tells only on which side of the number the result lay.

The target in data set [1] is Indoleamine 2,3-dioxygenase 1 (Homo sapiens, UniProt P14902). The experiment in a line: Inhibition of IDO1 in IFN-gamma stimulated human HeLa cells assessed as reduction in kynurenine production using L-tryptophan as substrate incubated for 24 hrs. The data set is classed as cell-based.
Data set [2] can be described thus: Cytotoxicity against human HeLa cells assessed as survival rate at 30 uM incubated for 24 hrs by MTT assay relative to control. As to conditions: read-out: Activity. The data set is classed as cell-based. A general note: Tetrazolium assays rely on reduction of a dye to a coloured formazan, in cell work by metabolically active cells.
Data set [3] addresses Tryptophan 2,3-dioxygenase (Homo sapiens) (UniProt P48775). The experiment in a line: Inhibition of IFN-gamma-induced human TDO2 transfected in HeLa cells at 10 times IDO1 IC50 concentration using L-tryptophan as substrate incubated for 24 hrs relative to control. In kind it is cell-based. The essentials:
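HeLa cells transfected for 24 h with a human TDO2 plasmid, then reseeded at 5 × 10^3/well. After 6 h, IFN-γ and compounds added in medium with […] for 24 h. Supernatant treated with 6.1 N TCA at 50 °C for 30 min and centrifuged; kynurenine read with p-dimethylaminobenzaldehyde at 480 nm.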

Data set [4] deals with HeLa. The experiment in a line: Effect on IDO1 expression in IFN-gamma-stimulated human HeLa cells at 3 times IDO1 IC50 for 24 hrs by western blot analysis. The data set is classed as functional, cell-based. An outline of the steps:
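HeLa cells (2 × 10^5/well) exposed to human IFN-γ 100 ng/mL with or without compound for 24 h. Lysis in 50 mM Tris-HCl pH 8.0 with detergents and protease inhibitors, then 10% SDS-PAGE and PVDF transfer. Membrane blocked with 5% milk and probed with anti-IDO antibody and HRP secondary; band intensity quantified.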
On the technique in general: Immunoblotting shows a protein as a band on a membrane.

For data set [5], the target named is Indoleamine 2,3-dioxygenase 1 (Mus musculus) (UniProt P28776). The experiment in a line: Reversal of IDO1-mediated immunosuppression in mouse CT26 co-cultured with T-cells assessed as increase in T cell proliferation measured after 48 hrs by MTT assay. An outline of the steps:
(§1)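 CT26 cells (1 × 10^5/well) exposed to compound ([…]) in medium with […] for 48 h. BALB/c splenic T cells resuspended in a 1:1 mix of this supernatant and RPMI/10% FBS with […] for 48 h. IFN-γ measured by ELISA; proliferation by MTT (1 mg/mL, 4 h, 37 °C, DMSO, 570 nm). Three replicate wells, mean ± SEM.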

Data set [6] shares this target. The experiment in a line: Reversal of IDO1-mediated immunosuppression in mouse CT26 co-cultured with T-cells assessed as increase in IFN-gamma production measured after 48 hrs by ELISA. An outline of the steps: as §1
For data set [7] the target is unchanged. The experiment in a line: Reversal of IDO1-mediated immunosuppression in mouse CT26 co-cultured with T-cells assessed as ConA- stimulated differentiation of Treg cells at 0.3 uM measured after 48 hrs by FOXP3-APC based flow cytometry analysis (reference value: 11.4 %). (In general: In flow cytometry, cells or beads pass a laser one at a time.)
Data set [8] concerns CT26. The experiment in a line: Antitumor activity against mouse CT26 cells xenografted in BALB/c mouse assessed as decrease in tumour growth at 50 mg/kg, po via gavage for 17 days by vernier caliper method. In kind it is functional, organism-based.
Data set [9] deals with Mus musculus. The experiment in a line: Induction of apoptosis in BALB/c mouse xenografted with CT26 cells assessed as cell shrinkage at 50 mg/kg via oral gavage for 17 days by H&E staining based analysis. In kind it is functional, organism-based. An outline of the steps:
(§2)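 Tumor tissue from the 17-day CT26/BALB/c gavage study stained with hematoxylin and eosin. Nuclei, cytoplasm and cell morphology assessed by microscopy.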

In data set [10] the test system is Mus musculus. The experiment in a line: Induction of apoptosis in BALB/c mouse xenografted with CT26 cells assessed as nuclear chromatin condensation at 50 mg/kg via oral gavage for 17 days by H&E staining based analysis. In kind it is functional, organism-based. The essentials:
as §2

The subject of data set [11] is Mus musculus. The experiment in a line: Induction of apoptosis in BALB/c mouse xenografted with CT26 cells assessed as nuclear chromatin margination at 50 mg/kg via oral gavage for 17 days by H&E staining based analysis. In kind it is functional, organism-based. An outline of the steps:
as §2

The test system of data set [12] is CT26. The experiment in a line: Antitumor activity against mouse CT26 cells xenografted in immunodeficient BALB/c nude mouse assessed as reduction in tumour growth at 25 mg/kg, ip administered every two days for 17 days and measured at day 17 by vernier caliper method. The data set is classed as functional, organism-based.

Broadly, the IC50 is the point on the concentration scale where inhibition reaches its midpoint. As a reminder, the inhibition is the change of the read-out against control, counted positive when it falls.

Tryptophan 2,3-dioxygenase (Homo sapiens), sequence (P48775 whole entry, looked up): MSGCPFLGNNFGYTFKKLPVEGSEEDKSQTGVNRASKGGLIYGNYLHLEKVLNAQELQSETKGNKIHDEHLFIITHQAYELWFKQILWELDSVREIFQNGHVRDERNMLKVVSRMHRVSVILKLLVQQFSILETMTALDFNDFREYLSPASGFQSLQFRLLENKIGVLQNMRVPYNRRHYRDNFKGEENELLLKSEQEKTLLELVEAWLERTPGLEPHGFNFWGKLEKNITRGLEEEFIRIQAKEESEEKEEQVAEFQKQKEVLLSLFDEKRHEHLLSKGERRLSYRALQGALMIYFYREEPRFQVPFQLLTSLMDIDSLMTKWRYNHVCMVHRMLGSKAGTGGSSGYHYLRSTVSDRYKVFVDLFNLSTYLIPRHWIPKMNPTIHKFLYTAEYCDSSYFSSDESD
Indoleamine 2,3-dioxygenase 1, sequence (P14902 whole entry): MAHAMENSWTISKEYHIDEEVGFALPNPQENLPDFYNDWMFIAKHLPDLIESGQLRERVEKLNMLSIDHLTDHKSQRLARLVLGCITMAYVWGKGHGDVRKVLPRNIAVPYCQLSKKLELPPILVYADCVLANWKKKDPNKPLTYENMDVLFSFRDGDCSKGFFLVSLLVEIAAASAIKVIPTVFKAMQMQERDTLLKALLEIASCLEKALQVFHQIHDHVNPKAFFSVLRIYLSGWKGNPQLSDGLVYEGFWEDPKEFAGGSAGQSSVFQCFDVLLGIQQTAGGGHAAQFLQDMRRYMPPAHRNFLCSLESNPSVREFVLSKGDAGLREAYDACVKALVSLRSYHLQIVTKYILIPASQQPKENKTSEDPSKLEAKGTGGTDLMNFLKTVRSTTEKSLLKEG
Indoleamine 2,3-dioxygenase 1 (Mus musculus), sequence (P28776 whole entry, looked up): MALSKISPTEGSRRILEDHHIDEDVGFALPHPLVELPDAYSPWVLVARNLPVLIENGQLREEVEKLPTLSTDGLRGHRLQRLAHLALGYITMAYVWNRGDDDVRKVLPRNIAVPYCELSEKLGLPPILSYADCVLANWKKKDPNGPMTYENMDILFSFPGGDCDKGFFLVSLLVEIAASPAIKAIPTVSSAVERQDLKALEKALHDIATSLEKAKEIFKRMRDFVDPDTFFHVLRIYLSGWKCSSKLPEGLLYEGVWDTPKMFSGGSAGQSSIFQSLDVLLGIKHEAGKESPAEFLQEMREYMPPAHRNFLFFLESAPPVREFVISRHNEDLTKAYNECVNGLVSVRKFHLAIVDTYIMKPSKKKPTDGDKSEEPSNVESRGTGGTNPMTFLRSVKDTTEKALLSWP

With `O=C(Cn1cnc2scc(-c3ccccc3)c2c1=O)NC(=O)Nc1ccccc1`, the IC50 in data set [1] is more than 30 µM. The viability at 24 h, 30 µM in data set [2] turned out to be 85%.

Turning to `O=C(Cc1ccc([N+](=O)[O-])cc1)N/N=C/c1c(O)ccc2ccccc12`, the IC50 in [1] was found to be 10.3 µM. Besides, the viability at 24 h, 30 µM in data set [2] came to 106%.

On to `O=C(Cn1cnc2scc(-c3ccc(F)cc3)c2c1=O)NC(=O)NCc1ccccc1`, for which the IC50 in data set [1] was more than 30 µM. In addition, the viability at 24 h, 30 µM in [2] was determined as 100%.

Regarding `c1ccc(C2=Nn3c(CN4CCc5ccccc54)nnc3SC2)cc1`, the IC50 in data set [1] is more than 30 µM. Besides, in data set [2], the viability at 24 h, 30 µM was found to be 98%.

As for `Cc1ccc(-c2csc3ncn(CC(=O)Nc4cccc5ccccc45)c(=O)c23)cc1`, the IC50 in data set [1] worked out at 20.1 µM. Also, in [2], the viability at 24 h, 30 µM is 99%.

Turning to `COc1cccc(NCc2nnc3n2N=C(c2cccc(OC)c2)CS3)c1`, in [1], the IC50 is more than 30 µM. The viability at 24 h, 30 µM in data set [2] was determined as 104%.

For the compound `O=C(Cc1ccccc1)N/N=C/c1c(O)ccc2cc([N+](=O)[O-])ccc12`, the inhibition in data set [3] was less than 20%. Further, the IC50 in data set [1] worked out at 4.8 µM. Moreover, the viability at 24 h, 30 µM in data set [2] was found to be 108%. In addition, the result in data set [4] was inactive.

Regarding `COc1ccccc1NCC(=O)N/N=C/c1c(O)ccc2ccccc12`, the IC50 in [1] came to 8.6 µM. In [2], the viability at 24 h, 30 µM was determined as 114%.

Turning to `CCOc1ccc(NCc2nnc3n2N=C(c2cccs2)CS3)cc1`, the IC50 in [1] was more than 30 µM. Further, in data set [2], the viability at 24 h, 30 µM was found to be 101%.

In the case of `NS(=O)(=O)c1ccc(NC(=O)Cn2cnc3scc(-c4ccco4)c3c2=O)cc1`, the viability at 24 h, 30 µM in data set [2] was 77%.

In the case of `Cc1ccccc1NC(=O)c1cc2ccccc2c(/C=N/Nc2nc3ccccc3s2)c1O`, in data set [2], the viability at 24 h, 30 µM was 101%.

In the case of `NS(=O)(=O)NCCNc1nonc1C(=NO)Nc1ccc(F)c(Br)c1` [EPACADOSTAT], the viability at 24 h, 30 µM in [2] is 92%.

Consider `CCOc1ccc(/C=N/NC(=O)c2c(O)ccc3ccccc23)cc1`, for which, in data set [1], the IC50 came to 27.3 µM. Also, the viability at 24 h, 30 µM in data set [2] amounted to 112%.

With `Cc1ccc(OCC(=O)N/N=C/c2c(O)ccc3ccccc23)c(C)c1`, the IC50 in [1] was more than 30 µM. Also, the viability at 24 h, 30 µM in data set [2] came to 80%.

On to `COc1ccc(NC(=O)Cn2cnc3scc(-c4ccc(OC)c(OC)c4)c3c2=O)cc1`, for which, in data set [1], the IC50 was 5.6 µM. The viability at 24 h, 30 µM in data set [2] was 101%.

For the compound `CCC(Nc1ccc(Cl)cc1C)C(=O)N/N=C/c1cccc2ccccc12` (stereo not given), the IC50 in data set [1] is 2.2 µM.

Turning to `COc1cccc(NCc2nnc3n2N=C(c2ccc(Br)cc2)CS3)c1`, the IC50 in data set [1] amounted to 20.6 µM. In [2], the viability at 24 h, 30 µM was 101%.

On to `COc1ccc(NC(=O)Cn2cnc3scc(-c4ccc(C)cc4)c3c2=O)cc1`, for which the inhibition in data set [3] is less than 20%. Besides, the IC50 in data set [1] worked out at 3.2 µM. Besides, the viability at 24 h, 30 µM in data set [2] amounted to 107%. The result in data set [5], in data set [6], in data set [9], in data set [10] and in data set [11] was Active. Also, the Activity in data set [7] was 10.8%. The inhibition entry in data set [8] is “Active”. The result in data set [4] was inactive.

For the compound `COc1ccc(CC(=O)N/N=C/c2c(O)ccc3ccccc23)cc1`, the IC50 in data set [1] is more than 30 µM. In addition, the viability at 24 h, 30 µM in data set [2] stood at 91%.

As for `O=c1[nH]cc(F)c(=O)[nH]1`, the outcome in [12] was Active.

Turning to `COc1ccccc1N(CC(=O)N/N=C/c1c(O)ccc2ccccc12)S(C)(=O)=O`, in [1], the IC50 was more than 30 µM. Also, the viability at 24 h, 30 µM in data set [2] was 89%.

On to `Fc1ccc(C2=Nn3c(CNc4ccc5c(c4)OCO5)nnc3SC2)cc1`, for which the viability at 24 h, 30 µM in [2] was found to be 100%.

Consider `CN(C)c1ccc(C(=O)N/N=C/c2c(O)ccc3ccccc23)cc1`, for which the IC50 in [1] came out at 21.1 µM. For the same compound, the viability at 24 h, 30 µM in [2] is 114%.

Take `O=C(Cn1cnc2scc(-c3ccc(Cl)cc3)c2c1=O)NCc1ccco1`: in data set [1], the IC50 turned out to be 12.4 µM. The viability at 24 h, 30 µM in data set [2] came out at 108%.

As to `CN(C)c1ccc(/C=C(/NC(=O)c2ccccc2Cl)C(=O)N/N=C/c2c(O)ccc3ccccc23)cc1`, the viability at 24 h, 30 µM in data set [2] amounted to 66%.

For `Cc1nc2ccccc2n1Cc1nnc2n1N=C(c1ccc(Cl)cc1)CS2`, the viability at 24 h, 30 µM in data set [2] amounted to 85%.

In the case of `CCC(Nc1ccc(Cl)cc1C)C(=O)N/N=C/c1c(O)ccc2ccccc12` (stereo not given), in [1], the IC50 is 2.1 µM. The viability at 24 h, 30 µM in data set [2] came to 105%. Also, the result in data set [5] was Active. The Activity in data set [7] was 6.7%. Further, the outcome in data set [4] was inactive.

On to `Oc1ccc2ccccc2c1/C=N/Nc1nccs1`, for which the IC50 in data set [1] was more than 30 µM. Besides, the viability at 24 h, 30 µM in data set [2] came out at 99%.

On to `COc1ccccc1C(=O)N/N=C/c1c(O)ccc2ccccc12`, for which the IC50 in [1] was 11.3 µM. The viability at 24 h, 30 µM in [2] is 100%.

`CCNC(=O)C(=O)N/N=C/c1c(O)ccc2ccccc12`: the IC50 in data set [1] was more than 30 µM. Further, the viability at 24 h, 30 µM in data set [2] is 102%.

In the case of `NS(=O)(=O)NCCNc1nonc1/C(=N/O)Nc1ccc(F)c(Br)c1`, in data set [3], the inhibition was less than 20%.

On to `Cc1sc2ncn(CC(=O)NCc3ccccc3)c(=O)c2c1-c1ccc(Br)cc1`, for which the viability at 24 h, 30 µM in [2] was found to be 84%.

`Cc1ccc(C2=Nn3c(CNc4ccc(F)cc4)nnc3SC2)cc1`: the viability at 24 h, 30 µM in [2] came to 110%.

With `O=C(N/N=C/c1c(O)ccc2ccccc12)C(=O)Nc1cccc(C(F)(F)F)c1`, the viability at 24 h, 30 µM in [2] worked out at 59%.

In the case of `Cc1ccc(NCc2nnc3n2N=C(c2ccc(Cl)cc2)CS3)cc1`, the viability at 24 h, 30 µM in data set [2] was 100%.

`Oc1ccccc1CN1CCCC(c2n[nH]cc2-c2ccc(Cl)cc2)C1` (stereo not given): in data set [1], the IC50 worked out at 18.6 µM. Besides, the viability at 24 h, 30 µM in data set [2] is 101%.

As for `OC(CC1c2ccccc2-c2cncn21)C1CCCCC1` (stereo not given), the inhibition in data set [3] was less than 20%.

`CCC(Nc1ccc(Cl)cc1C)C(=O)N/N=C/c1ccccc1O` (stereo not given) gave an inhibition in data set [3] of less than 20%. The result in [4] was inactive.

For `O=C(N/N=C/c1c(O)ccc2ccccc12)Nc1ccccc1`, the IC50 in data set [1] is more than 30 µM. For the same compound, the viability at 24 h, 30 µM in [2] is 102%.

Consider `O=C(CSc1ccc(Cl)cc1)N/N=C/c1c(O)ccc2ccccc12`, for which, in [1], the IC50 was determined as 6 µM. For the same compound, the viability at 24 h, 30 µM in data set [2] stood at 106%.
